Shown are actives, neighbours in structure and some others; about 3.8% of the full set was active somewhere.
KCNQ1 inh – inhibitors of human KCNQ1 channel, primary screen, cell-based, thallium flux, high-throughput; Potassium voltage-gated channel subfamily KQT member 1 (Homo sapiens), P51787; CHO-K1 KCNQ1, FluxOR thallium flux fluorescence; stronger effect = higher value; B-score at 10 µM; 310,000 compounds, 1.3% hits; AID 2642, 2010;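 active = compounds whose thallium flux B-score, printed positive for inhibition, exceeds three library SD while starting fluorescence stays within three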;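 also: channel opened by potassium depolarization with thallium stimulus after 20 min compound exposure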
Target sequence (P51787 whole entry, looked up): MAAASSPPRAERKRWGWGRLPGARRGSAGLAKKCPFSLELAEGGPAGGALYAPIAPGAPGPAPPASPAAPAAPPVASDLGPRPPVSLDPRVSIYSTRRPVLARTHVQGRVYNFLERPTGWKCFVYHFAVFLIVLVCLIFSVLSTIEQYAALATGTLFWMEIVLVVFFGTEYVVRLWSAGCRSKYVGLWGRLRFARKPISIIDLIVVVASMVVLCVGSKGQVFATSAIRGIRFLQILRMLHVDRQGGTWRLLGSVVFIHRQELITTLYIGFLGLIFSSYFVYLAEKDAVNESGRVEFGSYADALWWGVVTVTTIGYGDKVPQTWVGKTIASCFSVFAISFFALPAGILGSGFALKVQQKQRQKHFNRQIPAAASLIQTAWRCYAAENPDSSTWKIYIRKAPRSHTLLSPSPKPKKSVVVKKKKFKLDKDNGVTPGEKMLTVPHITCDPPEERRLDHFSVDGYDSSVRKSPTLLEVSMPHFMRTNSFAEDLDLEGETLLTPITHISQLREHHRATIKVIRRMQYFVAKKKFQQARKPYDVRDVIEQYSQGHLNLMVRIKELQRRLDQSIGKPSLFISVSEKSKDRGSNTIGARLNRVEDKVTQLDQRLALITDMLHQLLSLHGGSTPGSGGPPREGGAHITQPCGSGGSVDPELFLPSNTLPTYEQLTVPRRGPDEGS
KCNK3 block – human KCNK3 channel inhibitors, primary screen, CHO cells, FluxOR thallium flux, B-score | 340,000 compounds, 0.84% hits | B-score at 10 µM | Potassium channel subfamily K member 3 (Homo sapiens), O14649 | FluxOR fluorescence; stronger effect = lower value;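 active = B-score under library mean minus 4 SD, starting fluorescence ratio at most library mean plus 5 SD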;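 also: more negative B-score means stronger inhibition of thallium flux through KCNK3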
KCNK9 inh – KCNK9 potassium channel inhibitors, primary screen, HEK293 cells, thallium flux; Potassium channel subfamily K member 9 (Homo sapiens), Q9NPC2; FluxOR thallium flux fluorescence; stronger effect = lower value; B-score at 10 µM; 310,000 compounds, 1.2% hits; AID 488922, 2010;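 active = ratio B-score over 3 SD below the library mean, with starting fluorescence within 5 SD of its mean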;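 also: negative B-score means less thallium flux so channel inhibition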
Kir21 block – inhibitors of mouse Kir2.1 inward-rectifier potassium channel. AID 1672, 2009. HEK293-Kir2.1, FluxOR thallium flux fluorescence; stronger effect = lower value. 310,000 compounds, 0.85% hits. Inward rectifier potassium channel 2 (Mus musculus), P35561. B-score at 10 µM;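 active = fluorescence ratio B-score at or below minus 3 SD of library scores, with starting-brightness B-score within 2 SD, cut at about -4.2 in these data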;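 also: channel flux triggered by added potassium and thallium sulfate stimulus; B-score of peak minus minimum fluorescence over baseline after thallium stimulus; more negative B-score means stronger Kir2.1 block with less thallium influx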
KCNQ1 pot – potentiators or activators of KCNQ1 channel, primary screen, cell-based, thallium flux, high-throughput | 310,000 compounds, 0.35% hits | Potassium voltage-gated channel subfamily KQT member 1 (Homo sapiens), P51787 | AID 2648, 2010 | B-score at 10 µM | CHO-K1 KCNQ1, thallium flux FluxOR fluorescence; stronger effect = higher value;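 active = fluorescence ratio B-score, a plate-corrected score, at least three library SD, with initial intensity B-score within 5 SD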
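Assay system: stable KCNQ1 CHO-K1 line; medium: assay buffer, equal DMSO in all wells; timing: 90 min dye loading and 20 min compound exposure, both at room temperature; technique: kinetic FluxOR thallium fluorescence, 10-s 1-Hz baseline, 110-s post-stimulus read; read-out basis: B score of baseline-normalized fluorescence ratio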
hERG protect – hERG rescue from dofetilide block, primary screen, cell-based, CHO-hERG, FluxOR thallium flux, dofetilide IC70 | Voltage-gated inwardly rectifying potassium channel KCNH2 (Homo sapiens), Q12809 | dofetilide IC70 present | activation (rescue from dofetilide block), less the hit threshold, % at 10 µM | 310,000 compounds, 0.51% hits;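 active = activation above the mean of controls blocked by dofetilide plus 5 SD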;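 also: thallium influx through hERG after potassium depolarization seen as dye fluorescence rise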
Active calls of the source: *; i = inactive; · = not tested or not shown.

SMILES	KCNQ1 inh	KCNK3 block	KCNK9 inh	Kir21 block	KCNQ1 pot	hERG protect
O=C1CN(C(=O)CCCc2c[nH]c3ccccc23)c2ccccc2N1	i	i	i	-5.7*	i	-8
CC(CC(=O)NCCc1ccc(Cl)cc1)S(=O)(=O)c1ccc2c(c1)NC(=O)CO2 (stereo not given)	i	i	i	-1.8	i	-7
COc1ccc(C=C2C=C(C(C)(C)C)C(=O)C(C(C)(C)C)=C2)cc1OC	6*	i	i	-1.3	i	-4
CCCCCCCCN1[C@@H](CC(C)=O)c2cc(C(F)(F)F)ccc2S1(=O)=O	i	i	i	1.9	56*	-14
CC(OC(=O)Cc1c[nH]c2ccccc12)C(=O)Nc1ccccc1F (stereo not given)	i	i	i	-5.7*	i	-7
CC(NC(=O)C12CC3CC(CC(C3)C1)C2)c1ccc(F)cc1 (stereo not given)	i	i	i	0.87	i	-3
CSCCC(NC(=O)c1cccc(S(=O)(=O)N2CCN(C(C)=O)CC2)c1)c1nc2ccccc2[nH]1 (stereo not given)	·	i	·	·	·	·
CC(C1=C(CCN(C)C)Cc2ccccc21)c1ccccn1 (stereo not given)	·	i	·	·	·	·
CCN(Cc1ccccc1)C(=O)CSc1nc(C)cc(C)c1C#N	i	i	i	-4.7*	i	-11
O=C(CNC1CCCCCC1)Nc1ccc(N2CCCC2)cc1	i	·	i	-0.31	i	-11
O=C(NC(=S)Nc1ccccc1)c1cncc(C#Cc2ccccc2)c1	i	i	i	-0.29	i	5.8*
CCc1nn(CC(=O)NCCCN2CCOCC2)c(=O)c2cc3cc(F)ccc3n12	i	i	i	0.3	i	-6
CCN(CC)CCn1c(OC)cc(=O)[nH]c1=O	i	i	i	0.41	7*	-6
Cc1cc(C)c(C(=O)COC(=O)c2cc([N+](=O)[O-])ccc2N2CCOCC2)cc1C	i	i	i	0	i	-8
CC(NCC(O)COC1CCC(C(C)(C)C)CC1)c1ccccc1 (stereo not given)	i	i	i	-8.6*	i	-14
O=C(NCCC(c1ccccc1)c1ccccc1)c1cccs1	i	i	-7*	-3.2	i	-4
OCC1(Cc2ccccc2)CCCN(Cc2cn[nH]c2-c2ccccc2)C1 (stereo not given)	i	i	i	-1.2	i	-5
COc1cc(C2/C(=C(/O)c3ccccc3)C(=O)C(=O)N2c2ccccn2)ccc1O (stereo not given)	i	i	i	0.1	i	-8
Nc1cccc(C#Cc2ccc3c(c2)C(=O)/C(=C/c2ccsc2)O3)c1	·	i	·	·	·	·
COc1ccccc1-c1cc(C(=O)N/N=C/c2ccoc2)c2ccccc2n1	i	i	i	-2.7	i	-8
CCCn1c(=S)[nH]c2sc3c(c2c1=O)CCCC3	i	i	i	-0.09	43*	48*
Cc1ccc(-c2nc3ncccc3o2)cc1NC(=O)COc1ccccc1	i	i	i	0.37	i	-3
CCN(CC)CCNC(=O)c1ccc(NC(=O)Nc2cccc3ccccc23)cc1	i	i	i	0.71	i	-9
CN(C)C(CNC(=O)c1cccc(S(=O)(=O)Nc2ccc(SC(F)F)cc2)c1)c1ccccc1 (stereo not given)	·	i	·	·	·	·
Cc1ccc(-c2nnc(OCc3nc4ccccc4n3C)c3ccccc23)cc1	i	i	i	-0.38	i	-10
SMILES	KCNQ1 inh	KCNK3 block	KCNK9 inh	Kir21 block	KCNQ1 pot	hERG protect
CCOC1=NN(c2ncc(C(F)(F)F)cc2Cl)C(=O)/C1=C/N(C)C	i	i	i	-0.07	i	-4
COc1cccc(CN2CC(C(=O)NCCCn3cccn3)CCC2=O)c1 (stereo not given)	i	i	i	3.7	i	-9
Fc1ccc(Br)cc1C1C=C(c2ccc(Br)cc2)Nc2ncnn21 (stereo not given)	i	-12*	i	-1.2	i	-8
CSc1ccccc1NC(=O)c1cccc(S(=O)(=O)N2CCN(C)CC2)c1	i	i	i	1.6	i	-9
COc1ccc(/C=C2\C(=O)c3ccccc3OC2c2ccccc2)cc1 (stereo not given)	i	i	-6.7*	0.33	i	-6
COc1ccc(N2CCN(c3oc(-c4ccco4)nc3C#N)CC2)cc1	i	i	i	-1.3	i	-12
COCC(C)NC(=O)c1cc2cccc([N+](=O)[O-])c2[nH]1 (stereo not given)	i	i	i	0.03	i	-9
CCC1(C)Cc2c(sc3nc(SC)[nH]c(=S)c23)CO1 (stereo not given)	i	·	i	2.1	74*	49*
CC(C)(C)c1ccc(C(=O)NNC(=O)c2cccc(Br)c2)cc1	i	i	i	1.6	i	-5
CCCc1ccc(S(=O)(=O)N(C)S(=O)(=O)c2ccc(F)cc2)cc1	i	i	-6.7*	0.31	i	-10
COc1cccc(CN(C)CC2CCCN(CCc3ccccc3C)C2)c1 (stereo not given)	i	i	i	-6.5*	i	-8
CN(C)C(=O)CN1C(=O)C2CC=C(Cl)CC2C1=O (stereo not given)	i	i	i	0.69	i	-10
O=[N+]([O-])c1ccc2nc(-c3ccc(Cl)cc3)[nH]c2c1	6*	i	i	-1.4	i	-8
COc1ccc2cc(C(=O)N/N=C/c3sc4ccccc4c3O)ccc2c1	9*	i	i	-7.2	i	-14
CC1CCCCC12NC(=O)N(CC(=O)OCc1cccc(F)c1)C2=O (stereo not given)	·	i	·	·	·	·
COc1ccc(NC(=O)Nc2cccc([N+](=O)[O-])c2)cc1Cl	i	i	i	-0.56	i	-10
Cc1cccc(C)c1N1CCN(CCn2c(=S)[nH]c3ccccc3c2=O)CC1	i	i	i	0.02	i	-7
COC(=O)C1=C(C(=O)OC)[C@@H]2N(Cc3ccccc3)c3ccccc3[C@@]23C[C@@H](C(=O)OC)N(C(=O)c2cccs2)C3=N1	i	i	-7.9*	0.48	i	-2
CC1CN(S(=O)(=O)c2ccc(-c3nc4ccccc4s3)cc2)CC(C)O1 (stereo not given)	i	i	i	-0.25	i	4.6*

Screening results: PubChem, Johns Hopkins Ion Channel Center
